Data reported in article PMC10825549 (JID Innovations, 2023).
Entries after “also recorded” stand apart in the source; their conditions may differ.

Key:
TYK2 = TYK2 (Homo sapiens, UniProt P29597); experiment: Inhibition of catalytic domain activity, TYK2; type: biochemical
How it was run: (§1)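 Z′-LYTE biochemical kinase assay run by the vendor per manufacturer's protocol. Each kinase plate carried 0%/100% phosphorylation and 0%/100% inhibition controls. Development-reaction and compound-fluorescence interference controls at each compound concentration. n = 1 per kinase.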

CYP2C8 = CYP2C8 (Homo sapiens, UniProt P10632); experiment: Cytochrome P450 phenotyping; type: in vitro ADME; details: recombinant human CYP2C8; with NADPH; 60 minutes; n = 1
Sequence of CYP2C8 (P10632 whole entry): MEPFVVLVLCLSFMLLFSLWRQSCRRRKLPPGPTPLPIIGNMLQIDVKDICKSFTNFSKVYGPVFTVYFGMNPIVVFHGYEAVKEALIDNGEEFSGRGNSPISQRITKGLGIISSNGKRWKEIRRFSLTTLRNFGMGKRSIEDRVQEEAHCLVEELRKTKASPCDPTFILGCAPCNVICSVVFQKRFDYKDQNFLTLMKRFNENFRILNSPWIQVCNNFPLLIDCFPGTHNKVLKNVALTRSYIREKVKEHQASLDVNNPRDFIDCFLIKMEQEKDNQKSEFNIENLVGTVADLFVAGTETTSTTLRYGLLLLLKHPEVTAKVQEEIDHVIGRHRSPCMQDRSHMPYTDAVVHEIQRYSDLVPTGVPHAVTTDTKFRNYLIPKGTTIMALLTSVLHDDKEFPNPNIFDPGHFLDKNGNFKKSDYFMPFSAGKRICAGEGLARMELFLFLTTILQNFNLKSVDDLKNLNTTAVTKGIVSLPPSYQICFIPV
How it was run: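 Recombinant human CYPs prepared at CYP1A2 200 nM, CYP2B6/2C8 250 nM, CYP2C9 100 nM, CYP2D6 50 nM. Test compound added as 2 μM DMSO dosing solution on ice. Plate prewarmed, then 8 mM NADPH solution or blank buffer added. Incubation 60 min (1A2, 2B6, 2C8) or 30 min (2C9, 2D6). Stopped with acetonitrile plus internal standard; supernatant by LC-MS/MS; n = 1.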

[1] = 7-day minipig study: plasma pharmacokinetics; type: in vivo
MARK1 = MARK1 (Homo sapiens, UniProt Q9P0L2); experiment: IC50 for kinases of potential cross-over; type: biochemical
Sequence of MARK1 (Q9P0L2 whole entry): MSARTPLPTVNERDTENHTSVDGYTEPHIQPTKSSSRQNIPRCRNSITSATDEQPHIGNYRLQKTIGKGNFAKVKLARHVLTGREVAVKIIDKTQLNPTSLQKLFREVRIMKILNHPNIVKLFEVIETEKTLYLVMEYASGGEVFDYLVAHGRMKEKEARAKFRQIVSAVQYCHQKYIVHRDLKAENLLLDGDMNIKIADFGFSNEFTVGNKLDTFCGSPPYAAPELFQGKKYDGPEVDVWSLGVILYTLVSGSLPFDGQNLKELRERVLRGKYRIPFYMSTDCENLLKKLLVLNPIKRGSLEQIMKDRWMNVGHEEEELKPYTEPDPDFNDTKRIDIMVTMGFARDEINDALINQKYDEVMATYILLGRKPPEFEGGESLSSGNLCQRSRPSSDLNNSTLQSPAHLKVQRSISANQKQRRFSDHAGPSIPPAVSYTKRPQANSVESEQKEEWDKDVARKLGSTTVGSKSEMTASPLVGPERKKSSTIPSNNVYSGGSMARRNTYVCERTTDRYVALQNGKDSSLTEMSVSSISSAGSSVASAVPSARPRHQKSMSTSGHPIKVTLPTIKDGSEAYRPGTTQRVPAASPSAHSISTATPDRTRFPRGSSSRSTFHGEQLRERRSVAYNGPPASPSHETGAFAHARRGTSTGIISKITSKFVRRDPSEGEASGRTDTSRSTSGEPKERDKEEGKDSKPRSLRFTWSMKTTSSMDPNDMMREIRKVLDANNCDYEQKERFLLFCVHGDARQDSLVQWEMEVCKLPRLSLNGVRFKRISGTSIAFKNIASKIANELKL

BTK = BTK (Homo sapiens, UniProt Q06187); experiment: IC50 for kinases of potential cross-over; type: biochemical
Sequence of BTK (Q06187 whole entry): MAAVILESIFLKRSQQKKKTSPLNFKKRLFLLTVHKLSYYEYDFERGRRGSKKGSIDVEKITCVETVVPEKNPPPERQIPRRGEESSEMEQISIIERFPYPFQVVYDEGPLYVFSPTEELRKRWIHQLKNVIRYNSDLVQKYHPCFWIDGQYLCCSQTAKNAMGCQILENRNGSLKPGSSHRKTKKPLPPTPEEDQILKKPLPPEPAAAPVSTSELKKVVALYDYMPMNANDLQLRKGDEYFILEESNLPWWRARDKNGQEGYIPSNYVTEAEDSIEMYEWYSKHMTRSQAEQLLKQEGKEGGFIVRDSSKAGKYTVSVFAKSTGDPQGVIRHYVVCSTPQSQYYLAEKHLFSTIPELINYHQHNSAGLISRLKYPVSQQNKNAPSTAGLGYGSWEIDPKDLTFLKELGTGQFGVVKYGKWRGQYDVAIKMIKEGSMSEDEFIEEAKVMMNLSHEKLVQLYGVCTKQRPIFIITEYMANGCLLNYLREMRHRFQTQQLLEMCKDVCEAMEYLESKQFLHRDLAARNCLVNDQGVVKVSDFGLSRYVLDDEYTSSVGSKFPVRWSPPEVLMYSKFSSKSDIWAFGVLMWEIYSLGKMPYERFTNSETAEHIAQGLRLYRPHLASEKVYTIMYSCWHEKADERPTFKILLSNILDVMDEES

minipig = experiment: 28-day minipig repeat exposure study: toxicology; type: in vivo; details: topical solution daily for 28 days, 0, 40, 80 and 160 mg/day
How it was run: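 GLP repeat-dose dermal study in minipigs. Topical solution given daily for 28 days at 0, 40, 80 and 160 mg/day. Left on skin 20–22 h each day, then the site was wiped clean with a moist towel. Dermal tolerability and toxicokinetics assessed.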

Jak1 = Jak1 (Homo sapiens, UniProt P23458); experiment: Inhibition of catalytic domain activity, Jak1; type: biochemical
Sequence of Jak1 (P23458 875-1153 limits assumed): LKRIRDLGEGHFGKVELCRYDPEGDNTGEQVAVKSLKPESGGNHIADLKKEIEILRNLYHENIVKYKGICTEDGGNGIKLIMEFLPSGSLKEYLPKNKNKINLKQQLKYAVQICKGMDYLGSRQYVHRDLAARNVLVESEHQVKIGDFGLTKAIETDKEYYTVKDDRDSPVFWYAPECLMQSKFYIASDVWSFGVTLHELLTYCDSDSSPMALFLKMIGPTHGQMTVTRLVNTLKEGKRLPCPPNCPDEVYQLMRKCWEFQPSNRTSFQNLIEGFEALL
How it was run: as §1

[2] = 28-day minipig repeat exposure study: toxicokinetics; type: in vivo; details: for concentration at 0 h / concentration at 0.5 h / concentration at 1 h / concentration at 2 h / concentration at 4 h / concentration at 8 h / concentration at 12 h / concentration at 24 h: both, plasma, topical; for concentration in the skin: terminal sacrifice (day 28)
How it was run: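 Topical solution applied to minipigs once daily for 28 days at 0, 40, 80 or 160 mg/day, left on skin 20–22 h, then wiped with moist towel. Jugular blood collected days 1 and 28, pre-dose and ~0.5, 1, 2, 4, 8, 12, 22 h after application, after IM acepromazine 0.2–0.4 mg/kg. Pigs nonfasted; K2 EDTA plasma; validated LC-MS/MS.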

CYP3A4 = CYP3A4 (Homo sapiens, UniProt P08684); experiment: Cytochrome P450 phenotyping; type: in vitro ADME; details: recombinant human CYP3A4; with NADPH; 30 minutes; n = 1
Sequence of CYP3A4 (P08684 whole entry): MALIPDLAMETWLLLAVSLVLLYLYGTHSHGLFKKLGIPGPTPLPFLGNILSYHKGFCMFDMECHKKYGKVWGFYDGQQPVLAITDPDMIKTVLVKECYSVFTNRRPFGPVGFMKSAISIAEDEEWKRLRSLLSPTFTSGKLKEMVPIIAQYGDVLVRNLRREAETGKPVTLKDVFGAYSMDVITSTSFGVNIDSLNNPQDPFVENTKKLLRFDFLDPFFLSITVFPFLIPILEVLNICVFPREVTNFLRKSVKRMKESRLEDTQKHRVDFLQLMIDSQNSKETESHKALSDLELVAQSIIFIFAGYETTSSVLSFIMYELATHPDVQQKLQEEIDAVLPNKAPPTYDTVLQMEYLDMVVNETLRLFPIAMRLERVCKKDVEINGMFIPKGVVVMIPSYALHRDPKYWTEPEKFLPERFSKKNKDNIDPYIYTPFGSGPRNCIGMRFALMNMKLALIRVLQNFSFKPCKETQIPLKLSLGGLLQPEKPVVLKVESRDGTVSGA
How it was run: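 Recombinant human CYP3A4 was prepared at 100 nM, and a 2 μM dosing solution of test compound in DMSO was added on ice. After prewarming, 8 mM NADPH solution or blank buffer was added for 30 minutes. Acetonitrile with internal standard stopped the reaction. The plate was shaken and centrifuged, and the supernatant was analysed by LC-MS/MS; n = 1.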

Jak1/3 = experiment: Inhibition of IL-2-induced STAT phosphorylation in PBMCs; type: cell-based, human
How it was run: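 Ficoll-isolated human PBMCs, cryopreserved, thawed into RPMI/10% heat-inactivated FBS assay medium, 200,000 cells/well. Serially diluted test compound (final 20 μM to 2 × 10−6 μM) or 0.1% DMSO vehicle preincubated 1 h at 37 °C. Cytokine then added for 5–10 min, followed by 30 min shaking at 4 °C and lysis. Phospho-STAT5/STAT4 by MSD immunoassay, phospho-STAT1 by ELISA. IC50 reported as mean ± SD.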

[3] = male, plasma, topical, 160 mg/day

Sequence of TYK2 (P29597 897-1176 limits assumed): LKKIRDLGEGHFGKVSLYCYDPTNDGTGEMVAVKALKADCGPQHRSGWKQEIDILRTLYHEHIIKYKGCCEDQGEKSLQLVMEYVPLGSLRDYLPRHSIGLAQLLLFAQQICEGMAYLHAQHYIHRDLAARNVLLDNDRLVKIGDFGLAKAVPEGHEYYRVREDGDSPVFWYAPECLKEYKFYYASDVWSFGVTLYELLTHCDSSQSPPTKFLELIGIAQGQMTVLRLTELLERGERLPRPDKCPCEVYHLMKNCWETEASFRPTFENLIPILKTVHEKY

CCOC(=O)c1cnc2[nH]ccc2c1N[C@@H]1CCCN(C(=O)CC#N)C1 [ATI-1777, ethyl (R)-4-((1-(2-cyanoacetyl)piperidin-3-yl)amino)-1H-pyrrolo[2,3-b]pyridine-5-carboxylate]
IC50 (TYK2): 19 nM | Percentage Remaining (CYP2C8): 41.2% | systemic exposure ([1]; 2% solution, 7 consecutive days, LLOQ = 0.5 ng/ml, at most time points): unquantifiable | concentration at 0 h [1, 3]: 0 ng/mL | concentration at 1 h [1, 3]: 0 ng/mL | concentration at 2 h [1, 3]: 0.387 ng/mL | concentration at 4 h [1, 3]: 0.221 ng/mL | concentration at 8 h [1, 3]: 0.391 ng/mL | concentration at 12 h [1, 3]: 0 ng/mL | concentration at 24 h [1, 3]: 0 ng/mL | IC50 (MARK1): 1250 nM | Fold Selectivity (MARK1; MARK1 vs Jak1 (= 1)): 833 fold | IC50 (BTK): 210 nM | Fold Selectivity (BTK; BTK vs Jak1 (= 1)): 140 fold | ATI-1777–related effects / adverse effects (minipig): No ATI-1777–related effects were noted at any dose; also recorded: did not present any adverse effects | IC50 (Jak1): 1.5 nM | Fold Selectivity (Jak1; Jak1 reference line of Table 2): 1 fold | quantifiable plasma concentrations ([2]; 160 mg group, day 28, all pigs): < 6.26 ng/mL | plasma concentrations when quantifiable ([2]; 40 and 80 mg/day, days 1 and 28, nonquantifiable in most pigs): ≤ 4.94 ng/mL | concentration at 0 h ([2]; 40 mg/day): 0.34 ng/mL | concentration at 0.5 h ([2]; 40 mg/day): 0.143 ng/mL | concentration at 1 h ([2]; 40 mg/day): 0.0685 ng/mL | concentration at 2 h ([2]; 40 mg/day): 0.108 ng/mL | concentration at 4 h ([2]; 40 mg/day): 0.121 ng/mL | concentration at 8 h ([2]; 40 mg/day): 0 ng/mL | concentration at 12 h ([2]; 40 mg/day): 0 ng/mL | concentration at 24 h ([2]; 40 mg/day): 0 ng/mL | concentration at 0 h ([2]; 80 mg/day): 0.118 ng/mL | concentration at 0.5 h ([2]; 80 mg/day): 0.647 ng/mL | concentration at 1 h ([2]; 80 mg/day): 0.0995 ng/mL | concentration at 2 h ([2]; 80 mg/day): 0.197 ng/mL | concentration at 4 h ([2]; 80 mg/day): 0.193 ng/mL | concentration at 8 h ([2]; 80 mg/day): 0.173 ng/mL | concentration at 12 h ([2]; 80 mg/day): 0.823 ng/mL | concentration at 24 h ([2]; 80 mg/day): 0 ng/mL | concentration at 0 h ([2]; 160 mg/day): 1.82 ng/mL | concentration at 0.5 h ([2]; 160 mg/day): 0.479 ng/mL | concentration at 1 h ([2]; 160 mg/day): 1.14 ng/mL | concentration at 2 h ([2]; 160 mg/day): 1.12 ng/mL | concentration at 4 h ([2]; 160 mg/day): 0.755 ng/mL | concentration at 8 h ([2]; 160 mg/day): 0.684 ng/mL | concentration at 12 h ([2]; 160 mg/day): 1.02 ng/mL | concentration at 24 h ([2]; 160 mg/day): 0.0569 ng/mL | concentration in the skin ([2]; females): ≥ 1960 ng/g | concentration in the skin ([2]; males): ≥ 4280 ng/g | Percentage Remaining (CYP3A4): 0.56% | IC50 (Jak1/3; Homo sapiens, PBMC, read-out: IC50 Mean ± SD): 19 ± 6 nM | Fold Jak1/3 (Jak1/3; IL-2, Jak1/3 (reference)): 1.0 fold
